Data: paper PMC11986672 (RSC Medicinal Chemistry, 2025)
Where “and” joins values, the source holds several entries; their conditions need not be identical. Equal entries are not always repeated. Entries after “also recorded” stand apart in the source; their conditions may differ. Where two headings read alike, the source gives them in different places.

Key:
[1] = tested on: human endometrial cancer (HEC1A) cells; experiment: MTT cytotoxicity assay, HEC1A; format: cell-based; details: for IC50: Homo sapiens, HEC-1-A, 48 h, read-out: HEC1A IC50, MTT cell viability, 48 h, n = 3 biological repeats; for Selectivity ratio: IC50 MAD11 divided by IC50 HEC1A
Summary of the method: (§1)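 HEC1A (5000/well) and MAD11 (2500/well) cells were seeded and held overnight at 37 °C. Test compound was reconstituted in DMSO and serially diluted in medium to final 160, 80, 40, 20, 10, 5, 2.5 and 1.25 μM, in triplicate, with matched DMSO in all wells. After 48 h, MTT was added for 3 h, formazan solubilised (4 mM HCl, 0.1% NP-40, isopropanol) and absorbance read at 590/620 nm. IC50 was taken against vehicle controls; selectivity = MAD11 IC50 / HEC1A IC50.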

[2] = tested on: noncancerous human endometrial stromal (MAD11) cells; experiment: MTT cytotoxicity assay, MAD11; format: cell-based; details: MAD11, 48 h, read-out: MAD11 IC50
Summary of the method: as §1

[3] = tested on: CALU-1 (lung squamous cell carcinoma); experiment: MTT cytotoxicity assay, CALU-1; format: cell-based; details: Homo sapiens, Calu-1, read-out: Mean IC50 CALU-1
Summary of the method: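 Uses the HEC1A MTT protocol: test compound in DMSO, diluted to final 160 down to 1.25 μM in two-fold steps, in triplicate, with equal DMSO in controls. […] CALU-1 was cultured in MEM in place of DMEM. […]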

[4] = tested on: HEC1A endometrial cancer cells; experiment: Thiol rescue experiment; format: cell-based, human; details: for rescue of cytotoxicity by NAC and GSH pre-treatment: NAC or GSH 2 mM for 40 min; for IC50: Homo sapiens, HEC-1-A; for ΔIC50 (+GSH): IC50 with GSH minus IC50 of compound alone; for ΔIC50 (+NAC): IC50 with NAC minus IC50 of compound alone
Summary of the method: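 HEC1A cells were seeded on day 1 (5000/well). On day 2 they were pre-treated 40 min with NAC or GSH, 2 mM in medium neutralised to pH 7.4. Test compound was then added (final 160–1.25 μM serial dilutions, triplicate, equal DMSO), with 48 h incubation. The MTT readout (3 h, absorbance 590/620 nm) followed. IC50 was compared with cells given no thiol.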

[5] = tested on: HEC1A cancer cells; experiment: Oxygen consumption rate assay; format: cell-based, human; details: over 120 minutes, compared to vehicle (DMSO) control, 21 at 20 μM
Summary of the method: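 Seahorse XF96 OCR assay. HEC1A cells (15 000/well) adhered 24 h in DMEM, 10% FBS, penicillin/streptomycin at 37 °C, 5% CO₂. Medium was then swapped for unbuffered phenol-red-free DMEM (25 mM glucose, 4 mM glutamine, 1 mM pyruvate, pH 7.4), with 40 min degassing at 37 °C without CO₂. Three baseline reads preceded compound injection; 11 cycles (3 min wait, 3 min mix, 2 min measure) followed. OCR was normalised to the third baseline reading; DMSO served as vehicle control.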

[6] = 10 mg kg−1 via oral gavage in C57BL/6 mice; cited from earlier work
[7] = Pharmacokinetic profiling in vivo; set-up: species or system C57BL/6 mice

| Structure (SMILES) | IC50 [1] | Selectivity ratio [1] | IC50 [2] | IC50 [3] | rescue of cytotoxicity by NAC and GSH pre-treatment ([4]; HEC1A) | IC50 ([4]; read-out: +GSH IC50 ± SEM) | IC50 ([4]; read-out: +NAC IC50) | ΔIC50 (+GSH) [4] | ΔIC50 (+NAC) [4] | maximum OCR increase [5] | half-life [6] | decrease of potency with GSH pre-treatment (times) ([4]; HEC1A, GSH 2 mM) | decrease of potency with NAC pre-treatment (times) ([4]; HEC1A, NAC 2 mM) | IC50 ([4]; read-out: Alone IC50) | half-life ([7]; C57BL/6, mouse, plasma, po, 20 mg/kg) | half-life longer than BH10 ([7]; oral administration, versus BH10 t1/2 = 21.6 min) |
| --- | --- | --- | --- | --- | --- | --- | --- | --- | --- | --- | --- | --- | --- | --- | --- | --- |
| O=C1C(Cl)=C(NCCN2CCOCC2)C(=O)c2ccccc21 [BH10, 2-chloro-3-[(2-morpholin-4-ylethyl)amino]naphthalene-1,4-dione, reference compound] | 10.2 µM | 2.51 | 25.6 µM | 16.7 µM | rescued | > 80 µM | 58 µM | >+69.78 μM | +47.78 μM | up to 200% | 21.6 min | – | – | – | – | – |
| O=C1C(Cl)=C(NCCCN2CCCCC2)C(=O)c2ccccc21 [Compound 21, 2-Chloro-3-((3-(piperidin-1-yl)propyl)amino)-[1,4]-naphthoquinone] | 1.83 µM | 2.62 | 4.79 µM | 4.7 µM | partially rescued | 16 µM | 13 µM | +14.17 μM | +11.17 μM | approximately 280% | – | 8.7 times | 7.1 times | 1.83 µM | – | – |
| Cc1nc2c(n1CCCN1CCCCC1)C(=O)c1ccccc1C2=O [Compound 44, 2-Methyl-1-(3-(piperidin-1-yl)propyl)-1H-naphtho[2,3-d]imidazole-4,9-dione] | 6.4 µM | 3.6 and 3.59 | 23 µM | 15.4 µM | did not rescue; also recorded: unaffected | 7.4 µM | 6.8 µM | +1.00 μM | +0.40 μM | 130% | – | – | – | 6.4 µM | 26.8 min | 5.2 min |
